In ChEMBL document CHEMBL1157799, “Creating an antibacterial with in vivo efficacy: synthesis and characterization of potent inhibitors of the bacterial cell division protein FtsZ with improved pharmaceutical properties” (J Med Chem, 2010):
Converted amounts (≈) assume the structure as drawn. The source made the active and inactive calls. The rule behind the calls is not given here.

How the values were obtained:
Plasma = assay: Plasma protein binding in mouse at 10 uM by equilibrium dialysis; assay type: ADME, cell-free
How it was run: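 Binding to plasma measured by equilibrium dialysis of a 10 µM compound solution. Reported as fraction unbound or percent bound.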

[1] = biological target: T1, Cell division protein FtsZ (Staphylococcus aureus) (UniProt P0A031); assay: Inhibition of Staphylococcus aureus ATCC 29213 FtsZ assessed as lowest drug level required for ballooning of cells by light microscopy
T1 sequence (whole entry): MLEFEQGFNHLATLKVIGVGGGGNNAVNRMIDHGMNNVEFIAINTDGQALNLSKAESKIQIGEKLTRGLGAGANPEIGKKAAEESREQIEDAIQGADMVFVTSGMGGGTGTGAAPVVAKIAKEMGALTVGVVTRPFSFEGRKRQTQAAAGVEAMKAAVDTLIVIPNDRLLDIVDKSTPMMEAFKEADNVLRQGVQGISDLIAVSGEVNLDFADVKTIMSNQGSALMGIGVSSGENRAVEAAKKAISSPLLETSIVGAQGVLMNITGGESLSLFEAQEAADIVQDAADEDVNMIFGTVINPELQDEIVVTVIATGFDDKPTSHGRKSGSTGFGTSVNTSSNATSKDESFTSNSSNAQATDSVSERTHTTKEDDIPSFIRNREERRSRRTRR
How it was run: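 Cocci examined by light microscopy for morphology. Value is the lowest concentration at which ballooning appears; WT is recorded when morphology is unchanged.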

Staphylococcus aureus [2] = assay: Antibacterial activity against Staphylococcus aureus ATCC 29213 by broth microdilution assay; assay type: functional
How it was run: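 Broth microdilution MIC per CLSI recommendations; reproducibility within one 2-fold dilution of the end point.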

Staphylococcus aureus [3] = assay: Antibacterial activity against Staphylococcus aureus ATCC 29213 by broth microdilution assay in presence of 2% bovine serum albumin; assay type: functional
How it was run: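 Broth microdilution MIC per CLSI recommendations, with 2% w/v bovine serum albumin added to the assay medium to track the effect of protein on antibacterial activity.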

[4] = biological target: T1, Cell division protein FtsZ (Staphylococcus aureus); assay: Inhibition of Staphylococcus aureus ATCC 29213 FtsZ assessed as appearance of enlarged cells at 2048 to 4096 ug/mL by light microscopy

Structure (SMILES)	Activity [1] [µg/mL]	MIC (Staphylococcus aureus [2]) [µg/mL]	MIC (Staphylococcus aureus [3]) [µg/mL]	other results
CCOc1ccc2sc(COc3ccc(F)c(C(N)=O)c3F)nc2c1	0.125	–	–	PPB (Plasma): 96.4%
NC(=O)c1c(F)ccc(OCc2nc3cc(Br)ccc3s2)c1F	0.25	0.125 (≈ 0.313 µM)	–	–
NC(=O)c1c(F)ccc(OCc2nc3c(-c4ccccc4)cccc3s2)c1F	–	> 256	–	–
Cc1cccc(COc2ccc(F)c(C(N)=O)c2F)n1	–	–	64	MIC [1]: 32 µg/mL (≈ 115 µM)
Cc1csc(COc2ccc(F)c(C(N)=O)c2F)c1	–	–	128	MIC [1]: 32 µg/mL (≈ 113 µM)
Cc1csc(COc2ccc(F)c(C(N)=O)c2F)n1	–	–	–	MIC [1]: 16 µg/mL (≈ 56.3 µM)
CCOc1cnc2sc(COc3ccc(F)c(C(N)=O)c3F)nc2c1	–	0.125 (≈ 0.342 µM)	0.25	PPB (Plasma): 89.9%
Cc1ccc2nc(COc3ccc(F)c(C(N)=O)c3F)sc2c1	–	8 (≈ 23.9 µM)	–	–
NC(=O)c1c(F)ccc(OCCn2cccn2)c1F	–	256 (≈ 958 µM)	256	–
NC(=O)c1c(F)ccc(OCc2nc3cc(O)ccc3s2)c1F	64	32 (≈ 95.1 µM)	–	–
NC(=O)c1c(F)ccc(OCc2nc3cccc(Cl)c3s2)c1F	8	4 (≈ 11.3 µM)	–	–
COc1ccc2sc(COc3ccc(F)c(C(N)=O)c3F)nc2c1	2	–	–	–
Cc1cccc2sc(COc3ccc(F)c(C(N)=O)c3F)nc12	2050	16 (≈ 47.9 µM)	–	–
NC(=O)c1c(F)ccc(OCc2nc3cc(-c4ccccc4)cnc3s2)c1F	–	0.5 (≈ 1.26 µM)	4	PPB (Plasma): 98.5%
NC(=O)c1c(F)ccc(OCc2nc3ccc(-c4ccccc4)cc3s2)c1F	–	> 256	–	–
NC(=O)c1c(F)ccc(OCc2nc3cc(-c4ccccc4)ccc3s2)c1F	0.5	0.25 (≈ 0.631 µM)	–	PPB (Plasma): 99.2%
NC(=O)c1ccc2sc(COc3ccc(F)c(C(N)=O)c3F)nc2c1	–	> 64	–	–
COc1cccc(C(N)=O)c1	–	2050 (≈ 13500 µM)	4100	inhibition [4]: Active
NC(=O)c1c(F)ccc(OCc2nc3c(Cl)cccc3s2)c1F	8	16 (≈ 45.1 µM)	–	–
NC(=O)c1c(F)ccc(OCc2nc3ccccc3s2)c1F	–	2 (≈ 6.24 µM)	8	MIC [1]: 4 µg/mL (≈ 12.5 µM)
CN(C)c1ccc2sc(COc3ccc(F)c(C(N)=O)c3F)nc2c1	–	> 64	–	–
